Compounds with a hit are over-represented: about 2.3% of the library has one in this group of screens.
Insulin prom up: insulin promoter activators in MIN6 cells, imaging, high-content screening, mouse beta cells | MIN6 insulin promoter-GFP reporter; hits give high values | z-score at 5 µM | actives 0.3% (n = 190,000);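 active means z-score above 3 at 5 µM with at least 500 cells counted in the well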
Dynein transport: inhibitors of GR-EGFP nuclear translocation, primary screen, dynein cargo transport inhibitor project, imaging, high-content, 3617.4 mouse cells | test concentration mostly 20 µM; stimulated with dexamethasone, 1 µM; hits give low values | z-score, hits read low | actives 0.47% (n = 220,000);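 active means plate z-score of nuclear minus cytoplasmic receptor signal below a set negative limit, without overly bright fluorescence or cell loss, cut at about -3.5 in these data, passing the limit was not always enough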;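 further: z-score of nuclear minus cytoplasmic ring GR-EGFP intensity difference per well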
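Buffer or medium: tet-free medium with charcoal-stripped serum / Also added: dexamethasone agonist, 1.0 µM final, for 30 min / Timing: induction 48 h, compound 1 h, agonist 30 min / Measured by: high-content fluorescence imaging after fixation / Read-out: nuclear-to-cytoplasmic GR-EGFP distribution per well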
Autophagy HCS: autophagy modulators in MEF cells, primary screen, imaging, high-content, MEF GFP-LC3 | MEF GFP-LC3 puncta imaging; test concentration mostly 10 µM | calls only at 10 µM (by protocol) | actives 0.98% (n = 190,000);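 active means percentage of spot-positive cells more than 3 SD above its plate mean, without a fluorescence outlier flag or 80% toxicity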;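 further: spot-positive cell cutoff set from DMSO-treated cells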
MT stabilizer: microtubule stabilizers in HeLa cells, primary screen, imaging, high-content imaging; HeLa tubulin immunostaining HCS, 24 h; share of cells brighter than vehicle mean+2SD; % tubulin-high responders, % at 10 µM; actives 0.83% (n = 200,000); AID 2205, 2009;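 active means plate Z-score above 3 for both tubulin-high and condensed-nucleus cell shares, with cell loss under 80%, at 10 µM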;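 further: anti alpha tubulin signal scored within the nucleus-defined area of each cell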
bCat nuc transl: modulators of beta-catenin nuclear translocation, primary screen, imaging, HeLa cells, immunofluorescence, high-content | AID 1665, 2009 | nuclear translocation activity, % at 5 µM | actives 0.3% (n = 190,000);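 active means nuclear translocation activity above 50% at 5 µM, with a well cell count of 50 or more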;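 further: per-cell ratio of nuclear to cytoplasmic median beta-catenin stain intensity; plate controls were DMSO negative control for no effect and GSK-3 inhibitor IX positive control for full effect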
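Signal – beta-catenin immunofluorescence imaging with DAPI · Test system – human HeLa cell line · Dosing – 5 µM primary single dose, 0.1% DMSO, 0.02–20 µM confirmation series · Measure – % activation, nuclear-to-cytoplasmic median beta-catenin signal ratio per cell · Incubation – 24 h compound exposure at 37°C, 5% CO2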
The depositor's hits bear a star; i = inactive; ? = inconclusive; · = no result given; + = active, no number.

SMILES | Insulin prom up | Dynein transport | Autophagy HCS | MT stabilizer | bCat nuc transl
CC(C)c1onc(C(=O)NC(C)c2ccccc2)c1[N+](=O)[O-] (centres undefined) | 1.41 | 2.52 | i | 3.1 | -0.8
Cc1cc(C)c2nc(NC(=O)c3cc(C)on3)sc2c1 | 0.16 | 2.21 | i | 1.3 | ·
CCC1=Nc2cc(C(=O)NCCCOC(C)C)ccc2Sc2ccccc21 | 1.44 | 0.152 | + | 5.4 | ·
CC(=O)Nc1ccc(S(=O)(=O)NCCc2ccccn2)cc1 | -0.14 | -0.477 | i | 3.2 | 0.0
Cn1c(=O)oc2cc(S(=O)(=O)N3CCC(C(=O)NCc4ccc(F)cc4)CC3)ccc21 | 0.57 | -0.763 | + | 3.9 | ·
CCCN(CCC)S(=O)(=O)c1ccc(C(=O)OCCN2C(=O)c3cccc4c(N5CCOCC5)ccc(c34)C2=O)cc1 | 6.18* | i | + | 3.2 | 2.9
c1ccc2c(c1)oc1c(NCCCn3ccnc3)ncnc12 | -0.31 | 3.39 | + | 1.6 | 0.0
COc1ccccc1[C@@H]1C(c2ccc(F)cc2)=NN(c2ccccc2)[C@H]1C(=O)N1CCOC1=O | -0.03 | -0.634 | + | 3.3 | ·
CC[n+]1c(/C=C/c2c[nH]c3ccccc23)ccc2cc(C)ccc21 | ? | -1.12 | + | 79.8* | 37.0
Cc1onc(-c2c(F)cccc2Cl)c1-c1nnc(-c2cccc3ccccc23)o1 | -0.14 | 1.06 | · | · | -0.1
CC1CCCN(C(=O)CSc2nc3ncccc3[nH]2)C1 (centres undefined) | 1.02 | 0.0544 | + | 3.9 | -0.6
Cc1ccc(S(=O)(=O)CCC#N)cc1 | -0.01 | 0.64 | · | · | 1.6
CCc1ccc(-c2cc(C(F)(F)F)n3nc(C(=O)Nc4c(C)nn(Cc5ccccc5C)c4C)cc3n2)s1 | 0.03 | 0.986 | + | 2.9 | 1.8
CN(C)c1ccc(C(=O)c2ccccc2C(=O)O)cc1[N+](=O)[O-] | 0.31 | 0.529 | i | 2.8 | -1.1
COc1ccc(-c2nn(-c3ccccc3)cc2C(=O)N2c3ccc(C)cc3C3CN(C)CCC32)cc1 (centres undefined) | -1.25 | 0.507 | + | 2.9 | 0.8
CC(C)c1nnc(NC(=O)CSc2nnc(-c3ccco3)o2)s1 | -0.18 | -0.232 | i | 2.2 | -1.1
CCN(CC)S(=O)(=O)c1ccc2c3c(cccc13)C(=O)N2 | -0.3 | -0.773 | + | 2.1 | 0.1
CCOc1cc(C(=O)Nc2cc(C)ccn2)cc(OCC)c1OCC | -1.47 | 0.319 | i | 4.3 | -4.7
Cc1nn(-c2ccccc2)c(C)c1NC(=O)c1cccs1 | 0.36 | -0.384 | i | 40.7* | ·
Cc1c(/C=N/NC(=O)c2ccc3c(c2)OCO3)cnn1C | 0.5 | -1.61 | i | 2.5 | 2.8
Oc1ccccc1/C=N/Nc1cccc2cccnc12 | -0.59 | -0.583 | + | 2.5 | -0.5
CC(=O)c1ccc(OCCCC(=O)n2nnc3ccccc32)cc1 | 0.4 | 2.51 | + | 2.5 | 1.2
COc1ccc2[nH]c3c4c(ccc3c2c1)C(=O)C=CC4=O | -0.64 | -5.23* | · | · | 2.0
COc1ccc2[nH]c(C(=O)Nc3ccc4c(c3)OCO4)cc2c1 | -0.08 | 1.97 | · | · | 0.7
Cc1c(C(=O)OCCOC(C)C)[nH]c2c1C(=O)CC(c1ccco1)C2 (centres undefined) | · | -0.406 | i | 6.5 | 118.1*
SMILES | Insulin prom up | Dynein transport | Autophagy HCS | MT stabilizer | bCat nuc transl
Cc1cc(NC(=O)Nc2ccc(Cl)c(Cl)c2)n(-c2ccccc2)n1 | 0.13 | 0.894 | · | · | 0.1
COCCCN1C(=O)c2[nH]nc(-c3ccccc3O)c2C1c1ccc(Cl)cc1 (centres undefined) | 0.61 | 1.07 | i | 44.2* | -0.1
Cc1nn(-c2ccccc2)c(Cl)c1/C=N/NC(=O)CCNc1n[nH]c(=O)[nH]c1=O | -0.52 | 1.43 | · | · | 0.4
Cc1ccc(C(=O)NC(=S)Nc2ccc(-c3ccc(CO)o3)cc2)cc1 | 0.52 | -0.142 | i | 8.2 | -1.7
COc1ccc(N2CCN(C(=O)C3CCCN(S(=O)(=O)c4c(C)noc4C)C3)CC2)cc1 (centres undefined) | -0.36 | 1.24 | · | · | -0.9
COCCCN1C(=O)c2[nH]nc(-c3ccccc3O)c2C1c1cccc(Cl)c1 (centres undefined) | · | 0.0471 | + | 36.2* | -4.5
CCOC(=O)c1[nH]c(C)c(C(=O)Nc2ccccc2F)c1C | -0.15 | -0.902 | + | 33.6* | -0.2
O=C(/C=C1\C(=O)Nc2ccccc21)/C=C1\C(=O)Nc2ccccc21 | -0.29 | -4.41* | · | · | 24.8
Cc1ccc(C2SCC(=O)N2Cc2cn3ccsc3n2)o1 (centres undefined) | 0.08 | -0.405 | + | 1.1 | -0.8
Cc1ccc(N(C(=O)CNC(=O)c2ccco2)C(C(=O)NC2CCCC2)c2cccnc2)cc1C (centres undefined) | -0.24 | -0.647 | i | 1.2 | 0.0
CC(Nc1nc(N2CCNCC2)nc2ccccc12)c1ccccc1 (centres undefined) | -1.44 | 0.0379 | + | 4.2 | -0.6
Cn1cc(/C=C2/SC(=O)N(c3ccccc3)C2=O)c2ccccc21 | -0.57 | 2.01 | i | 3.3 | 2.0
O=C(NCCN1C(=O)S/C(=C\c2ccc(OC(F)F)cc2)C1=O)c1cnccn1 | -0.2 | -1.47 | i | 34.3* | 67.6*
CS(=O)(=O)N1CCN(C(=O)COc2ccc3ccccc3c2)CC1 | -1.3 | 1.17 | · | · | -0.9
O=C(c1ccccc1)N1CCN2C(=O)c3ccccc3C12c1ccc(Cl)cc1 (centres undefined) | -1.13 | -0.64 | + | 2.2 | 1.4
O=C(Cn1ncc2c3ccccc3n(Cc3ccccc3)c2c1=O)NCc1ccco1 | -0.56 | -1.18 | · | · | -0.6
COc1ccc(CCn2c(N)c(C(=O)NCc3ccco3)c3nc4ccccc4nc32)cc1OC | 0.26 | -0.0769 | i | 2.1 | -5.6
CCCc1cc(-c2[nH]ncc2-c2ccc3c(c2)OCCCO3)c(O)cc1OC | 1.31 | -0.311 | i | 47.0* | 2.8
O=C(Cc1csc(Nc2nc(=S)[nH]c3ccccc23)n1)NCCCN1CCN(c2ccccc2F)CC1 | -0.46 | 0.468 | + | 2.1 | -0.8
CCc1cc2c(CN3CCN(CCO)CC3)cc(=O)oc2cc1O | 3.59* | 0.0249 | i | 1.9 | -1.0
CCCCCCc1cc2cc(C(=O)Nc3ccc(OC)cc3)c(=O)oc2cc1O | -4.12 | 0.473 | + | 2.1 | -0.3
COc1cc(N2CCCC2)c(OC)cc1/C=C(/C#N)c1cccc(F)c1 | · | -0.558 | + | 9.3 | 4.8
C/C(CCC12CC3CC(CC(C3)C1)C2)=N\NC(N)=S | · | -0.518 | + | 0.3 | ·
COc1ccc(S(=O)(=O)Nc2cc(Sc3ncn[nH]3)c(O)c3ccccc23)cc1 | ? | -4.47* | i | 1.8 | ·
Cc1cc(=O)[nH]c(NN=C2C3CC4CC(C3)CC2C4)n1 | 0.04 | -0.223 | · | · | -4.1
O=C(N/N=C/c1ccc(N2CCOCC2)o1)c1cccc([N+](=O)[O-])c1 | 0.46 | 0.221 | i | 5.4 | ·
